Assay results reported in ChEMBL document CHEMBL3393015, “Design, synthesis and evaluation of marinopyrrole derivatives as selective inhibitors of Mcl-1 binding to pro-apoptotic Bim and dual Mcl-1/Bcl-xL inhibitors” (Eur J Med Chem, 2015).
pIC50: −log10 of the molar value. The source made the active and inactive calls. The rule behind the calls is not given here.

What was measured:
[1] = molecular target: Bcl-xL/Bcl-2-like protein 11 (Homo sapiens, UniProt Q07817); assay: Inhibition of Bcl-xL/Bim (unknown origin) by ELISA; assay type: protein assay
Sequence of Bcl-xL/Bcl-2-like protein 11 (Q07817 whole entry): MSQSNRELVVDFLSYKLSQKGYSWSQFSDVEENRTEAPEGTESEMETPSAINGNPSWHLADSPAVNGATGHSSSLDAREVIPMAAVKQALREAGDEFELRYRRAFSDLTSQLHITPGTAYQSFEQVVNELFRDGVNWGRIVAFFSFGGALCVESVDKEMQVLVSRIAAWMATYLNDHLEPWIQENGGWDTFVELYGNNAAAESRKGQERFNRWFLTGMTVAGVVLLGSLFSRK
Sequence of Bcl-xL/Bcl-2-like protein 11 (O43521 whole entry, further chain): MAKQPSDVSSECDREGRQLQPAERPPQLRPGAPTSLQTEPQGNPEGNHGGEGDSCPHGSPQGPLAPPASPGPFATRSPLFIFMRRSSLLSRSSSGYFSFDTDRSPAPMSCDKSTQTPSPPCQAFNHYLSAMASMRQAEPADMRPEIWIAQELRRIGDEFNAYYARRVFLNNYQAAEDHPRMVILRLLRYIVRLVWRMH

[2] = tested on: MDA-MB-468; assay: Reduction in Mcl1 level in human MDA-MB-468 cells at 10 uM; assay type: functional, cell-based
Procedure, shortened: (§1)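 Human MDA-MB-468 breast cancer cells were exposed to the derivatives at 3 μM, and some at up to 10 μM. Cells were then processed for western blotting. Read-outs were Mcl-1 protein level and caspase 3 cleavage, used as the apoptosis marker.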

[3] = tested on: MDA-MB-468; assay: Induction of apoptosis in human MDA-MB-468 cells assessed as caspase 3 activity at 10 uM for 16 hrs; assay type: functional, cell-based; procedure, shortened: as §1
[4] = molecular target: Induced myeloid leukemia cell differentiation protein Mcl-1/Bcl-2-like protein 11 (Homo sapiens, UniProt Q07820); assay: Inhibition of Mcl1/Bim (unknown origin) by ELISA; assay type: protein assay
Sequence of Induced myeloid leukemia cell differentiation protein Mcl-1/Bcl-2-like protein 11 (Q07820 whole entry): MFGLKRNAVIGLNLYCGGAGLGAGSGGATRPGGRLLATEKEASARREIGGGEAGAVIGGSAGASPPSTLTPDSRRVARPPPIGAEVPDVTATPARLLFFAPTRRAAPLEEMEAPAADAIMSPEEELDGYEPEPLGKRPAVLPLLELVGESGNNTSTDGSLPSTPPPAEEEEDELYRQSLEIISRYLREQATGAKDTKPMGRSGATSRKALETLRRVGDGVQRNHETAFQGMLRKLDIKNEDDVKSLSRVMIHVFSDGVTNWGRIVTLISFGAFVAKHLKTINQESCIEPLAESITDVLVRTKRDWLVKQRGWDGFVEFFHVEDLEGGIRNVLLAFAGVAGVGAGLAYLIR
Sequence of Induced myeloid leukemia cell differentiation protein Mcl-1/Bcl-2-like protein 11 (O43521 whole entry, further chain): as the sequence (O43521 whole entry, further chain) above

[5] = tested on: MDA-MB-468; assay: Induction of apoptosis in human MDA-MB-468 cells assessed as caspase 3 activity at 3 uM for 16 hrs
[6] = tested on: MDA-MB-468; assay: Reduction in Mcl1 level in human MDA-MB-468 cells at 3 uM; assay type: functional, cell-based; procedure, shortened: as §1

pIC50 [1]	pIC50 [4]	SMILES	Activity [2]	Activity [3]	Activity [5]	Activity [6]
5.02	5.10	COc1ccccc1C(=O)c1[nH]c(Cl)c(Cl)c1-n1c(C(=O)c2ccc(Cl)cc2OC)cc(Cl)c1Cl	inactive	inactive		
5.46	5.43	C=Cc1ccc(C(=O)c2[nH]c(Cl)c(Cl)c2-n2c(C(=O)c3ccc(C=C)cc3O)cc(Cl)c2Cl)c(O)c1	Active		Active	
5.80	5.48	O=C(c1ccc(-c2cn(Cc3ccccc3)nn2)cc1O)c1[nH]c(Cl)c(Cl)c1-n1c(C(=O)c2ccc(-c3cn(Cc4ccccc4)nn3)cc2O)cc(Cl)c1Cl	inactive	inactive		
5.10	< 4.00	Cn1c(Cl)c(Cl)c(-n2c(C(=O)c3ccccc3O)cc(Cl)c2Cl)c1C(=O)c1ccccc1O				
		CC1(C)CCC(c2ccc(Cl)cc2)=C(CN2CCN(c3ccc(C(=O)NS(=O)(=O)c4ccc(N[C@H](CCN5CCOCC5)CSc5ccccc5)c(S(=O)(=O)C(F)(F)F)c4)cc3)CC2)C1				inactive
5.09	5.29	CC(C)(C)OC(=O)Cn1cc(-c2ccc(C(=O)c3[nH]c(Cl)c(Cl)c3-n3c(C(=O)c4ccc(-c5cn(CC(=O)OC(C)(C)C)nn5)cc4O)cc(Cl)c3Cl)c(O)c2)nn1	inactive	inactive		
		C#Cc1ccc(C(=O)c2[nH]c(Cl)c(Cl)c2-n2c(C(=O)c3ccc(C#C)cc3O)cc(Cl)c2Cl)c(O)c1	Active		Active	
5.42	5.85	O=C(c1ccc(-c2cn(C3CCCCC3)nn2)cc1O)c1[nH]c(Cl)c(Cl)c1-n1c(C(=O)c2ccc(-c3cn(C4CCCCC4)nn3)cc2O)cc(Cl)c1Cl	inactive	inactive		
5.01	5.09	O=C(c1ccc(C(F)(F)F)cc1O)c1[nH]c(Cl)c(Cl)c1-n1c(C(=O)c2ccc(C(F)(F)F)cc2O)cc(Cl)c1Cl	Active		Active	
		CCc1ccc(C(=O)c2[nH]c(Cl)c(Cl)c2-n2c(C(=O)c3ccc(CC)cc3O)cc(Cl)c2Cl)c(O)c1	Active		Active	
4.74	5.41	O=C(c1ccccc1O)c1[nH]c(Cl)c(Cl)c1-n1c(C(=O)c2cc(Cl)ccc2O)cc(Cl)c1Cl	inactive		inactive	
		O=C(c1ccc(P(=O)(O)O)cc1O)c1[nH]c(Cl)c(Cl)c1-n1c(C(=O)c2ccc(P(=O)(O)O)cc2O)cc(Cl)c1Cl	inactive	inactive		
< 4.30	4.40	O=C(c1ccc(O)cc1O)c1[nH]c(Cl)c(Cl)c1-n1c(C(=O)c2ccc(O)cc2O)cc(Cl)c1Cl	inactive	inactive		
< 4.00		CCOC(=O)Cn1cc(-c2ccc(C(=O)c3[nH]c(Cl)c(Cl)c3-n3c(C(=O)c4ccc(-c5cn(CC(=O)OCC)nn5)cc4O)cc(Cl)c3Cl)c(O)c2)nn1	inactive	inactive		
6.30	6.22	CCCCCCCCn1cc(-c2ccc(C(=O)c3[nH]c(Cl)c(Cl)c3-n3c(C(=O)c4ccc(-c5cn(CCCCCCC)nn5)cc4O)cc(Cl)c3Cl)c(O)c2)nn1				
4.67	5.02	O=C(c1ccccc1O)c1[nH]c(Cl)c(Cl)c1-n1c(C(=O)c2ccc(F)cc2O)cc(Cl)c1Cl	Active		Active	
4.19	4.81	COc1ccccc1C(=O)c1c(-n2c(C(=O)c3ccccc3OC)cc(Cl)c2Cl)c(Cl)c(Cl)n1C				
		Cc1cc(O)c(C(=O)c2[nH]c(Cl)c(Cl)c2-n2c(C(=O)c3cc(Cl)c(C)cc3O)cc(Cl)c2Cl)cc1Cl	Active		Active	
4.85	5.80	CC(C)(C)OC(=O)Cn1cc(-c2cc(O)c(C(=O)c3[nH]c(Cl)c(Cl)c3-n3c(C(=O)c4cc(Cl)c(-c5cn(CC(=O)OC(C)(C)C)nn5)cc4O)cc(Cl)c3Cl)cc2Cl)nn1				
5.68	6.00	O=C(c1ccc(OS(=O)(=O)C(F)(F)F)cc1O)c1[nH]c(Cl)c(Cl)c1-n1c(C(=O)c2ccccc2O)cc(Cl)c1Cl	Active		Active	
		CCOC(=O)CSc1ccc(C(=O)c2[nH]c(Cl)c(Cl)c2-n2c(C(=O)c3ccc(SCC(=O)OCC)cc3O)cc(Cl)c2Cl)c(O)c1				inactive

SMILES	pIC50 [1]	pIC50 [4]	Activity [2]	Activity [3]	Activity [5]	Activity [6]
O=C(O)Cn1cc(-c2cc(O)c(C(=O)c3[nH]c(Cl)c(Cl)c3-n3c(C(=O)c4cc(Cl)c(-c5cn(CC(=O)O)nn5)cc4O)cc(Cl)c3Cl)cc2Cl)nn1	< 4.30		inactive	inactive		
O=C(c1ccccc1O)c1[nH]c(Cl)c(Cl)c1-n1c(C(=O)c2cc(F)ccc2O)cc(Cl)c1Cl	4.88	5.05	Active	Active		
O=C(c1ccccc1O)c1[nH]c(Cl)c(Cl)c1-n1c(C(=O)c2c(O)cccc2F)cc(Cl)c1Cl	4.36	4.88	inactive	inactive		
CCOC(=O)Cn1cc(-c2cc(O)c(C(=O)c3[nH]c(Cl)c(Cl)c3-n3c(C(=O)c4cc(Cl)c(-c5cn(CC(=O)OCC)nn5)cc4O)cc(Cl)c3Cl)cc2Cl)nn1	< 4.00		inactive	inactive		
O=C(c1cc(Cl)c(O)cc1O)c1[nH]c(Cl)c(Cl)c1-n1c(C(=O)c2cc(Cl)c(O)cc2O)cc(Cl)c1Cl	< 4.30	4.97	inactive	inactive		
O=C(c1ccccc1O)c1[nH]c(Cl)c(Cl)c1-n1c(C(=O)c2ccc(Cl)cc2O)cc(Cl)c1Cl	5.04	5.19	Active	Active		
O=C(O)Cn1cc(-c2ccc(C(=O)c3[nH]c(Cl)c(Cl)c3-n3c(C(=O)c4ccc(-c5cn(CC(=O)O)nn5)cc4O)cc(Cl)c3Cl)c(O)c2)nn1	< 4.30		inactive	inactive		
O=C(c1ccccc1O)c1[nH]c(Cl)c(Cl)c1-n1c(C(=O)c2ccccc2O)cc(Cl)c1Cl	4.79					
O=C(O)CSc1ccc(C(=O)c2[nH]c(Cl)c(Cl)c2-n2c(C(=O)c3ccc(SCC(=O)O)cc3O)cc(Cl)c2Cl)c(O)c1	< 4.00		inactive	inactive		
O=C(c1ccccc1O)c1[nH]c(Cl)c(Cl)c1-n1c(C(=O)c2cccc(Cl)c2O)cc(Cl)c1Cl	5.00	5.39				
O=C(c1ccc(-c2cn(-c3ccccc3)nn2)cc1O)c1[nH]c(Cl)c(Cl)c1-n1c(C(=O)c2ccc(-c3cn(-c4ccccc4)nn3)cc2O)cc(Cl)c1Cl	6.10	5.82				
